Data reported in article PMC2195906 (The Journal of Experimental Medicine, 2001).
“Also recorded” adds a separate entry of the source.

Legend:
recombinant Bcl-2 = test: Plasmon resonance: interaction with recombinant Bcl-2; assay type: binding, human; conditions: surface plasmon resonance, control experiments
PTPC = conditions: cited from earlier work
[1] = tested on: purified mitochondria (respiratory control); test: Respiratory control; assay type: biochemical, mouse; conditions: 1 μM Vpr-derived peptides, 10 min
Method in brief: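 Clark-electrode oxygraphy at 37°C in 0.3 M mannitol, 10 mM KCl, 5 mM MgCl2, 1 mg/ml BSA, 10 mM KH2PO4, pH 7.4. Purified mitochondria were pretreated 10 min with 1 μM peptide; succinate oxidation was followed with sequential ADP, oligomycin and CCCP additions. Mean of three determinations.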

ANT proteoliposomes [2] = test: Pore-opening assay: 4-MUP release from ANT proteoliposomes; assay type: biochemical, rat; conditions: peptides 1 μM, 60 min, Atr 200 μM = 100%, Fig. 2 C
Method in brief: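 ANT purified from rat heart mitochondria, reconstituted into PC/cardiolipin liposomes, sonicated on ice with 1 mM 4-MUP/10 mM KCl, gel-filtered. Diluted in 10 mM Hepes, 125 mM saccharose pH 7.4, peptide 1 h RT; inhibitors added 30 min earlier. Alkaline phosphatase (0.5 mM MgCl2) 15 min 37°C, stopped at pH 10. 4-MU fluorescence 360/450 nm. Release = % of atractyloside response after untreated background subtraction; n = 3, SD.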

ANT [3] = biological target: T1, ANT (Rattus norvegicus, UniProt Q05962); test: Plasmon resonance; assay type: binding
T1 sequence (Q05962 1-298): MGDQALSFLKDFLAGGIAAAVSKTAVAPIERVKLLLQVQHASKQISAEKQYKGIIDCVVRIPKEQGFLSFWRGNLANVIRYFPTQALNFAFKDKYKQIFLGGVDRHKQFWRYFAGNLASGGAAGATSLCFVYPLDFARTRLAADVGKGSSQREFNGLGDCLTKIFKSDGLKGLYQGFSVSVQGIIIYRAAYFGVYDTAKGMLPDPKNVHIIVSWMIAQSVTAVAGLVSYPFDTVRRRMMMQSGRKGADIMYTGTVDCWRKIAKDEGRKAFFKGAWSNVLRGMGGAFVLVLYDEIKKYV

[4] = tested on: purified mitochondria (respiratory chain); test: Polarography: succinate oxidation of purified mitochondria; assay type: biochemical, mouse; conditions: 1 μM Vpr52-96, 10 min pretreatment; Fig. 4 A
Method in brief: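 Mouse liver mitochondria, pretreated 10 min with test peptide or untreated, held at 37°C in a Clark-electrode cell. Medium: 0.3 M mannitol, 10 mM KCl, 5 mM MgCl2, 1 mg/ml BSA, 10 mM KH2PO4, pH 7.4. Oxygen consumption traced on succinate with sequential ADP, oligomycin and CCCP additions.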

[5] = Planar lipid bilayers, single channel level, Vpr52-96 without ANT; assay type: biochemical; conditions: <1 nM Vpr52-96
Method in brief: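 Solvent-free planar bilayers formed by monolayer apposition on a 125-μm Teflon aperture, or by tip-dip on patch pipettes. Recording was in symmetric 100 mM KCl, 2 mM MgCl2, 10 mM Hepes pH 7.4, with Ag/AgCl electrodes under applied voltage. Bare membranes were first checked for electrical silence; peptide was added to the aqueous subphase after bilayer formation. Single-channel current traces show the most frequent events.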

[6] = tested on: purified mitochondria, outer membrane; test: Cytochrome c oxidation; assay type: biochemical, mouse; conditions: 15 μM cytochrome c; 100% by 2.5 mM laurylmaltoside; Fig. 5 B
Method in brief: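 Mouse liver mitochondria exposed to test peptide, followed over time. Outer-membrane permeability read as spectrophotometric/spectrofluorometric oxidation of added reduced cytochrome c (15 μM) by cytochrome c oxidase. Maximal (100%) oxidation set by 2.5 mM laurylmaltoside; signal expressed as a percentage of this. Inner-membrane NADH oxidation (2 mM, oxygen consumption) tracked in parallel.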

recombinant VDAC = test: Plasmon resonance: binding to recombinant VDAC; conditions: control experiments, VDAC concentrations up to 10 μM
ANT [7] = biological target: T1, ANT; test: Planar lipid bilayers, single channel level, Vpr52-96 plus ANT; assay type: biochemical; conditions: Vpr52-96 plus ANT 0.4:1 nM, +115 mV; tip-dip technique
Method in brief: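 Rat heart mitochondrial ANT, purified via subtilisin treatment, Triton X-100 solubilization, hydroxyapatite and SP column (0–1 M NaCl). Proteins held 30 min RT with 1 mM CaCl2, 40 μM atractyloside or control electrolyte, mixed with dried lipid (60 μg protein/mg lipid), detergent removed by beads. Tip-dip bilayers, symmetric 100 mM KCl, 2 mM MgCl2, 10 mM Hepes pH 7.4.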

[8] = tested on: purified mitochondria (cytochrome c release); test: Cytochrome c release immunodetected in supernatant of mitochondria; assay type: biochemical, mouse; conditions: 1 μM Vpr52-96; immunoblot; Fig. 5 C
Method in brief: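 Mouse liver mitochondria treated with test peptide over a time course. Supernatants cleared by two spins (6,800 g 15 min; 20,000 g 1 h; both 4°C), stored at −80°C, and cytochrome c immunodetected with a mouse monoclonal antibody. In parallel, ΔΨm loss scored by flow cytometry with JC-1 as percent low-ΔΨm mitochondria.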

isolated mitochondria = test: Ultrastructure: swelling of isolated mitochondria; assay type: biochemical, mouse; conditions: for swollen mitochondria: control <5%
[9] = Pore-opening assay: plain liposomes; assay type: biochemical; conditions: 4-MUP loaded, data not shown
Method in brief: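 Liposomes sonicated on ice with 1 mM 4-MUP and 10 mM KCl, then freed of unencapsulated probe on Sephadex G-25. Diluted in 10 mM Hepes, 125 mM saccharose pH 7.4 and exposed to inducers for 1 h at RT; inhibitors were added 30 min earlier. Alkaline phosphatase with 0.5 mM MgCl2 was added for 15 min at 37°C and stopped with EDTA buffer at pH 10. 4-MU fluorescence (360/450 nm) was expressed as % of the atractyloside response after subtracting untreated liposomes.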

[10] = tested on: purified mitochondria, inner membrane; test: Respirometry: NADH-dependent oxygen consumption; assay type: biochemical, mouse
Method in brief: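 Oxygen uptake was recorded by Clark electrode at 37°C (mannitol/KCl/MgCl2/BSA/KH2PO4 medium, pH 7.4) after 2 mM NADH and 1 μM peptide, with rotenone added to test sensitivity; rates are in nmol O2/min/mg protein. For inhibitor tests, mitochondria were pretreated 10 min with 0.8 μM Bcl-2 or 10 μM BA before succinate plus CCCP or NADH. In the kinetics, 15 μM cytochrome c oxidation was followed in parallel, with 100% set by 2.5 mM laurylmaltoside.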

ANT proteoliposomes [11] = test: Binding of FITC-labeled Vpr52-96 to ANT proteoliposomes; design: species or system rat; conditions: FITC-labeled Vpr52-96, 30 min; Fig. 2 A; n = 3
Method in brief: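 ANT was purified from rat heart mitochondria (Triton X-100 extraction, hydroxyapatite, then cation-exchange with a 0–1 M NaCl gradient) and reconstituted at 0.1 mg/ml into phosphatidylcholine/cardiolipin liposomes, then dialysed overnight at 4°C. Proteoliposomes were exposed 30 min to FITC-peptide in 125 mM sucrose/10 mM Hepes pH 7.4, ultracentrifuged (290,000 g, 45 min, 10°C) and read by flow cytometry. Inhibitors were preincubated and washed out; mean ± SD, n = 3.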

## Vpr53-96: printed once; probably Vpr52-96
Recombinant Bcl-2
  interaction with recombinant Bcl-2: found not to interact with recombinant Bcl-2

## Vpr1-96: entire (full-length) Vpr protein
PTPC
  action on PTPC and mitochondrial hallmarks of apoptosis: act on the PTPC to induce all mitochondrial hallmarks of apoptosis, including ΔΨm loss and the release of cytochrome c and apoptosis-inducing factor (AIF)
[1]
  effect on RC (in words): also reduced the RC values

## CC[C@H](C)[C@H](NC(=O)CNC(=O)[C@@H](NC(=O)[C@H](CCCNC(=N)N)NC(=O)[C@H](CO)NC(=O)[C@H](Cc1c[nH]cn1)NC(=O)[C@H](CCCNC(=N)N)NC(=O)[C@H](CS)NC(=O)CNC(=O)[C@@H](NC(=O)[C@H](CCCNC(=N)N)NC(=O)[C@H](Cc1ccccc1)NC(=O)[C@H](Cc1c[nH]cn1)NC(=O)[C@@H](NC(=O)[C@H](Cc1ccccc1)NC(=O)[C@H](CC(C)C)NC(=O)[C@H](CC(C)C)NC(=O)[C@H](CCC(N)=O)NC(=O)[C@H](CCC(N)=O)NC(=O)[C@H](CC(C)C)NC(=O)[C@@H](NC(=O)[C@H](CCCNC(=N)N)NC(=O)[C@@H](NC(=O)[C@H](CC(C)C)NC(=O)[C@H](C)NC(=O)[C@H](CCC(=O)O)NC(=O)[C@@H](NC(=O)CNC(=O)[C@@H](NC(=O)[C@H](Cc1c[nH]c2ccccc12)NC(=O)[C@@H](NC(=O)[C@@H](N)CC(=O)O)[C@@H](C)O)[C@@H](C)O)C(C)C)[C@@H](C)CC)[C@@H](C)CC)[C@@H](C)CC)[C@@H](C)CC)[C@@H](C)CC)C(=O)N[C@H](C(=O)N[C@@H](CCC(N)=O)C(=O)N[C@@H](CCC(N)=O)C(=O)N[C@@H](CCCNC(=N)N)C(=O)N[C@@H](CCCNC(=N)N)C(=O)N[C@H](C(=O)N[C@@H](CCCNC(=N)N)C(=O)N[C@@H](CC(N)=O)C(=O)NCC(=O)N[C@@H](C)C(=O)N[C@@H](CO)C(=O)N[C@@H](CCCCN)C(=O)N[C@@H](CO)C(=O)O)[C@@H](C)O)[C@@H](C)CC [Vpr52-96]
ANT proteoliposomes [2]
  permeabilization of ANT proteoliposomes: caused permeabilization of ANT proteoliposomes
ANT [3]; plasmon resonance, association and dissociation phase, Fig. 1 A
  sensorgram: increase of binding as a function of time: exhibits an increase of binding as a function of time and a positive signal at the start of the dissociation phase (off)
ANT [3]; surface plasmon resonance, purified detergent-solubilized ANT
  binding affinity for ANT (in words): affinity in the nanomolar range
[4]
  effect on respiration (succinate oxidation): increased succinate oxidation preceding ADP addition and abolished both the inhibitory effect of oligomycin (a specific ATPase inhibitor) and the stimulatory effect of uncoupling by the protonophore CCCP; also recorded: not associated with a significant decrease of the oxidation rate; also recorded: adding cytochrome c to Vpr52-96–treated mitochondria oxidizing succinate did not stimulate the rate of oxygen uptake
[5]
  channel formation at low doses without ANT: incapable of forming channels
[6]
  access of cytochrome c to cytochrome c oxidase: only induced a marginal access of cytochrome c to cytochrome c oxidase
Recombinant VDAC
  specific binding to VDAC: no specific binding
ANT [7]
  channel conductance, Vpr52-96 plus ANT: 190 ± 2 pS
[8]
  order of ΔΨm loss, inner MMP and cytochrome c release: the ΔΨm loss occurred before cytochrome c release can be detected by immunoblot; also recorded: causes inner MMP well before OM becomes permeable to cytochrome c
[1]
  effect on RC (in words): gross deficiency in respiratory control
Isolated mitochondria; 5 min after 3 μM Vpr52-96, X ± SEM, n = 3
  swollen mitochondria: 82 ± 4%
Isolated mitochondria; 15 min after 3 μM Vpr52-96
  swollen mitochondria: 99 ± 1%
Isolated mitochondria; Vpr52-96-treated mitochondria, Fig. 6 C
  ultrastructural effect (in words): exhibited matrix swelling before OM rupture became apparent
[9]
  effect on plain liposomes: had no effect on plain liposomes
[10]; 1 μM Vpr52-96, 2 mM NADH, Fig. 5 A
  NADH-dependent oxygen consumption (IM permeabilization to NADH): prompted a significant, NADH-stimulated oxygen consumption
[10]; Vpr52-96, 2 mM NADH, Fig. 5 B
  time of maximal NADH oxidation after addition: 10 min
ANT proteoliposomes [11]
  binding to ANT liposomes compared with protein-free liposomes: greatly facilitated in liposomes in which ANT has been reconstituted compared with protein-free liposomes
